Assay results from ChEMBL document CHEMBL3124924, “Bifunctional ethyl 2-amino-4-methylthiazole-5-carboxylate derivatives: synthesis and in vitro biological evaluation as antimicrobial and anticancer agents” (2014).
Converted amounts (≈) assume the structure as drawn. The source made the active and inactive calls. No cut-off for these calls is given here.

Assays:
Candida albicans [1] = assay: Antifungal activity against Candida albicans ATCC 10231 assessed as growth inhibition at 1 mg/mL after 48 hrs by agar-cup diffusion method; format: functional; details: ATCC 10231, 48 h, read-out: DIZ
How it was run: (§1)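 Agar-cup diffusion: 1 mL of 6 h broth culture seeded per 100 mL molten sterile agar at 45 °C and poured into plates. 8 mm cups cut, each filled with 0.1 mL of 1 mg/mL test solution. Incubated 37 °C for 24 h, 48 h for C. albicans. DMSO control per organism. Inhibition zone diameter in mm, mean of three measurements.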

Escherichia coli [2] = assay: Antibacterial activity against Escherichia coli ATCC 25922 assessed as growth inhibition at 1 mg/mL after 24 hrs by agar-cup diffusion method; format: functional; details: ATCC 25922, 24 h, read-out: DIZ; how it was run: as §1
Bacillus spizizenii [3] = assay: Antibacterial activity against Bacillus subtilis ATCC 6633 assessed as growth inhibition at 1 mg/mL after 24 hrs by agar-cup diffusion method; format: functional; details: ATCC 6633, 24 h, read-out: DIZ; how it was run: as §1
Aspergillus niger = assay: Antifungal activity against Aspergillus niger assessed as growth inhibition at 1 mg/mL after 24 hrs by agar-cup diffusion method; format: functional, organism-based; how it was run: as §1
Candida albicans [4] = assay: Fungicidal activity against Candida albicans ATCC 10231 after 18 hrs; format: functional; details: ATCC 10231, 18 h
How it was run: (§2)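 Continuation of the broth-dilution MIC test. A loopful from each tube without visible growth spread on a quarter of a Mueller-Hinton agar plate and incubated 18 h. Lowest concentration giving no growth on subculture taken as the MBC.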

Candida albicans [5] = assay: Antifungal activity against Candida albicans ATCC 10231 assessed as growth inhibition after 48 hrs by two-fold serial dilution assay; format: functional; details: ATCC 10231, 48 h
How it was run: (§3)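 Twofold serial broth dilution run on compounds giving inhibition zones of 13 mm or more. Organisms pre-grown in suitable broth at 37 °C, 24 h for bacteria and 48 h for fungi. Dilution series 200, 100, 50, 25, 12.5, 6.25. Each 5 mL tube inoculated with 0.1 mL and incubated 37 °C for 48 h. Tubes scored for presence or absence of growth.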

Pseudomonas aeruginosa [6] = assay: Bactericidal activity against Pseudomonas aeruginosa ATCC 27853 after 18 hrs; format: functional; details: ATCC 27853, 18 h; how it was run: as §2
Pseudomonas aeruginosa [7] = assay: Antibacterial activity against Pseudomonas aeruginosa ATCC 27853 assessed as growth inhibition after 48 hrs by two-fold serial dilution assay; format: functional; details: ATCC 27853, 48 h; how it was run: as §3
Escherichia coli [8] = assay: Bactericidal activity against Escherichia coli ATCC 25922 after 18 hrs; format: functional; details: ATCC 25922, 18 h; how it was run: as §2
Escherichia coli [9] = assay: Antibacterial activity against Escherichia coli ATCC 25922 assessed as growth inhibition after 48 hrs by two-fold serial dilution assay; format: functional; details: ATCC 25922, 48 h; how it was run: as §3
Bacillus spizizenii [10] = assay: Bactericidal activity against Bacillus subtilis ATCC 6633 after 18 hrs; format: functional; details: ATCC 6633, 18 h; how it was run: as §2
Bacillus spizizenii [11] = assay: Antibacterial activity against Bacillus subtilis ATCC 6633 assessed as growth inhibition after 48 hrs by two-fold serial dilution assay; format: functional; details: ATCC 6633, 48 h; how it was run: as §3
Staphylococcus aureus [12] = assay: Bactericidal activity against Staphylococcus aureus ATCC 6538 after 18 hrs; format: functional; details: ATCC 6538, 18 h; how it was run: as §2
Staphylococcus aureus [13] = assay: Antibacterial activity against Staphylococcus aureus ATCC 6538 assessed as growth inhibition after 48 hrs by two-fold serial dilution assay; format: functional; details: ATCC 6538, 48 h; how it was run: as §3
Staphylococcus aureus [14] = assay: Antibacterial activity against Staphylococcus aureus ATCC 6538 assessed as growth inhibition at 1 mg/mL after 24 hrs by agar-cup diffusion method; format: functional; details: ATCC 6538, 24 h, read-out: DIZ; how it was run: as §1
Pseudomonas aeruginosa [15] = assay: Antibacterial activity against Pseudomonas aeruginosa ATCC 27853 assessed as growth inhibition at 1 mg/mL after 24 hrs by agar-cup diffusion method; format: functional; details: ATCC 27853, 24 h, read-out: DIZ; how it was run: as §1

CCOC(=O)c1sc(NC(=S)Nc2ccc(F)cc2)nc1C
zone of inhibition at 1000 µg/mL (Candida albicans [1]): > 13 mm
zone of inhibition at 1000 µg/mL (Escherichia coli [2]): > 13 mm
zone of inhibition at 1000 µg/mL (Bacillus spizizenii [3]): > 13 mm
growth inhibition (GI) (Aspergillus niger): inactive
MFC (Candida albicans [4]): 50 µg/mL (≈ 147 µM)
MIC (Candida albicans [5]): 25 µg/mL (≈ 73.7 µM)
MBC (Pseudomonas aeruginosa [6]): 100 µg/mL (≈ 295 µM)
MIC (Pseudomonas aeruginosa [7]): 100 µg/mL (≈ 295 µM)
MBC (Escherichia coli [8]): 25 µg/mL (≈ 73.7 µM)
MIC (Escherichia coli [9]): 25 µg/mL (≈ 73.7 µM)
MBC (Bacillus spizizenii [10]): 25 µg/mL (≈ 73.7 µM)
MIC (Bacillus spizizenii [11]): 25 µg/mL (≈ 73.7 µM)
MBC (Staphylococcus aureus [12]): 12.5 µg/mL (≈ 36.8 µM)
MIC (Staphylococcus aureus [13]): 12.5 µg/mL (≈ 36.8 µM)
zone of inhibition at 1000 µg/mL (Staphylococcus aureus [14]): > 13 mm
zone of inhibition at 1000 µg/mL (Pseudomonas aeruginosa [15]): > 13 mm
